According to the EternaBench riboswitch data:

Test system: MS2 coat protein
Test: apparent Kd, MS2 coat protein; higher = weaker binding; RNA-MaP array
How it was run: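 Binding of fluorescently labeled MS2 coat protein, at 1.5 nM to 3 μM and room temperature, was measured with or without input ligand on designed RNAs transcribed on an Illumina sequencing chip from sequenced DNA templates. Apparent Kd was defined as the median of per-cluster binding-curve fits. No design measured on fewer than 10 clusters was kept.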

[1] = designed as: ON switch for flavin mononucleotide, no ligand
[2] = ligand present: flavin mononucleotide, designed as: ON switch for flavin mononucleotide
[3] = designed as: OFF switch for flavin mononucleotide, no ligand
[4] = ligand present: flavin mononucleotide, designed as: OFF switch for flavin mononucleotide
[5] = designed as: OFF switch for theophylline, no ligand
[6] = ligand present: theophylline, designed as: OFF switch for theophylline

## GCAAUACAUGAGGAUCACCCAUGUUUUAGAUACGAAGGAUAUGUGUAAGCGUACUAAUGUACAGAAGGUCGGAUUU
[1]
  apparent Kd: 13.1 nM
[2]
  apparent Kd: 9.26 nM

## AUCAAUGAUCGACAUGAGGAUCACCCAUGUGCUUGGCGACUAAGAAGGGCCAGGCCACCAAGGCGGCAGGAUAUUAGUAGGACC
[3]
  apparent Kd: 84.2 nM
[4]
  apparent Kd: 24.3 nM

## CUUAAGUGAGGAUAUCGUGGGACUACAUUAAUGAGAAUCAGCGAGAAGGCACAUGAGGAUCACCCAUGUGGUAA
[3]
  apparent Kd: 18.6 nM
[4]
  apparent Kd: 76.2 nM

## GCUCUGUCAGGAUAUAGGACGGCAACAGGCAAACUAAGCAACUAGAAGGGACAUGAGGAUCACCCAUGUAGCGC
[3]
  apparent Kd: 9.33 nM
[4]
  apparent Kd: 9.2 nM

## UUGUACGAAACUGAUACCAGCCAGCAAUGCCACCAAGAGCACAUGAGGAUCACCCAUGUUGGCCCUUGGCAGCAGGACAAUAAGC
[5]
  apparent Kd: 8.63 nM
[6]
  apparent Kd: 9.47 nM

## CACCCGUCGACUUAGGAUAUACUGUUGUGAACAUGAGGAUCACCCAUGUAUUAAGCUAGAACGAAGUAGAAGGAAGUUUUCCUUGC
[1]
  apparent Kd: 15.6 nM
[2]
  apparent Kd: 13.1 nM

## UUGGCACGGACGGCCGCCACUCUUUCACAUGAGGAUCACCCAUGUUAUCUAGUCCUCAGCAGAAAGAGGACCGGGUCGGAGUUGG
Designed as: OFF switch for tryptophan, no ligand
  apparent Kd: 126 nM
Ligand present: tryptophan, designed as: OFF switch for tryptophan
  apparent Kd: 122 nM

## UGACACAUGAGGAUCACCCAUGUUGGGUAAUGUUAACGUACAAGAAGGGCAGCCGGCCGGACGUUGCAGGAUAUUGUAGCGCGA
[3]
  apparent Kd: 41.7 nM
[4]
  apparent Kd: 31.1 nM

## AAAAUUCUAGUGAGGAUAUGGUACGUUGUAGUAAGCCAGAAGGCACAUGAGGAUCACCCAUGUAUAAUGGACGA
[3]
  apparent Kd: 31.1 nM
[4]
  apparent Kd: 148 nM

## AUCGCAGAUGUAAGGAUAUUAGUGUAGCAACGGUCAAAGAAGGAACAUGAGGAUCACCCAUGUGGUAGAUAAAU
[3]
  apparent Kd: 19 nM
[4]
  apparent Kd: 15.2 nM

## CGGUCCACUGAGAAGGCUCACUCCAUGCCGAGGAGAGGAUAUCAAACCUAUAUUGCACGCAGCGAACAUGAGGAUCACCCAUGU
[1]
  apparent Kd: 11 nM
[2]
  apparent Kd: 8.73 nM

## UAGUAAACCGCAGGAUAUCCAACUUGGGCACCAGGAGAAGGGCGAUUAACAUGAGGAUCACCCAUGUAUUCGGAGAGCUUACCU
[1]
  apparent Kd: 10.4 nM
[2]
  apparent Kd: 9.18 nM

## CCCUCGUUAUAGAAGGUCACAUUAAAUAAACAUGAAGGAUAUAUACCCAUUACACAUGAGGAUCACCCAUGUUAGGGCUGGCAU
[3]
  apparent Kd: 14.2 nM
[4]
  apparent Kd: 13.6 nM

## CAACCACACAUAAGGCAAGGACAUGAGGAUCACCCAUGUGGUAGAAGGCAUCCUAAUGCGGACGAUGAGGAUAUACGACGUGCA
[3]
  apparent Kd: 75.5 nM
[4]
  apparent Kd: 50 nM

## UGCCUAUACCAGAAGGGCGUACGGGAAAACAUGAGGAUCACCCAUGUGAGAUCAUCAUCGCUAGCGCAGGAUAUGGAAGUUCGG
[3]
  apparent Kd: 25 nM
[4]
  apparent Kd: 29.4 nM

## GCUAUGAACGUAGGAUAUGAAGCCUGGCUUGGUUCAGAAGGACGUGAGUAAGUGAGGUCCUGACAUGAGGAUCACCCAUGUACA
[3]
  apparent Kd: 23.9 nM
[4]
  apparent Kd: 31.7 nM

## CGCCGUGAUUAGAAGGGUGGUGGGAAUCUUAUCACAGGAUAUAAAUAGGGCCGCUACAUGAGGAUCACCCAUGUCCUCCGGUCA
[3]
  apparent Kd: 200 nM
[4]
  apparent Kd: 165 nM

## CCGCGACCUGAGAAGGGCUGCCAAGGGAGACACAUGAGGAUCACCCAUGUCGGGUGGUCCUGCUAGCAGGAUAUCAUCGCAGGA
[3]
  apparent Kd: 173 nM
[4]
  apparent Kd: 225 nM

## GUAACUCAGGUCAGGAUAUUCGAGUAAGGGAAAACGAAGAAGGGACAUGAGGAUCACCCAUGUAACACGACUAU
[3]
  apparent Kd: 18.1 nM
[4]
  apparent Kd: 86.3 nM

## AAUGGACGAGGAUAUACAUGAGGAUCACCCAUGUCACAGUGGGCUCACCGUUCGGGUAGUAGAAGGCGUUUCUA
[3]
  apparent Kd: 107 nM
[4]
  apparent Kd: 282 nM

## CCGACACAGAAGAAGGCUUUUGGUCUUAGCAGAAGAGGAUAUUCCUGUGUUCCGCGUACAUGAGGAUCACCCAUGUGUGAGCAC
[3]
  apparent Kd: 6.59 nM
[4]
  apparent Kd: 7.46 nM

## AAAGAUUCCUGAACGCCGCAUACCGAUGAUACCAGCCAACGGAAAGGCCCUUGGCAGCAUUAAACAUGAGGAUCACCCAUGUCUA
[5]
  apparent Kd: 11.8 nM
[6]
  apparent Kd: 13.9 nM

## AUCAAGUCAGGAUAUGAACUAAAGAUGGAAAACGUAGCAAAACAGAAGGGACAUGAGGAUCACCCAUGUGGAAG
[3]
  apparent Kd: 19.9 nM
[4]
  apparent Kd: 17 nM

## GUAUAUACAUAGGAUAUGUCGGCCGGUUAUGCAACAGAAGGAUGUACAUGAGGAUCACCCAUGUCAAUUGGGAG
[3]
  apparent Kd: 74.6 nM
[4]
  apparent Kd: 220 nM

## CGUUGACAUGAGGAUCACCCAUGUUCCCUAGCCACAGGAUAUCGACGCGUGCUCGCUAGACGAGAAGGGUGGUAAA
[1]
  apparent Kd: 30.4 nM
[2]
  apparent Kd: 11.7 nM

## UCUCAUCAGUAGAAGGGCAGACCCUAACAAGGUGCAGGAUAUACUCUAAGUCCUACAUGAGGAUCACCCAUGUCAUAUAUCGGG
[3]
  apparent Kd: 323 nM
[4]
  apparent Kd: 196 nM

## CGAAUAUAGGCUACGUGUCAUUGAGGCGAUACCAGAUUAUGCCAGAUCCCUUGGCAGCGCCAAACAUGAGGAUCACCCAUGUUCA
[5]
  apparent Kd: 22.1 nM
[6]
  apparent Kd: 29.3 nM
